# Measured values published in ChEMBL document CHEMBL1275462 (Antimicrob Agents Chemother, 2008).
# Activity calls are given as the source filed them. The calls are words filed in the database; no cut-off is given here.
# Experiments:
# Staphylococcus aureus [1] = test: Antimicrobial activity against vancomycin-intermediate Staphylococcus aureus Mu50 by Etest; format: functional
# Outline: (§1)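 Etest and population analysis: overnight cultures plated on TSA with increasing vancomycin, oxacillin or BPR, CFU counted after 48 h at 37°C. For VRSA strains, vancomycin plates also run with constant 1 µg/ml BPR. Vancomycin Etest read after overnight 37°C incubation on TSA with or without 1 µg/ml BPR.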
# Staphylococcus aureus [2] = test: Antimicrobial activity against vancomycin-intermediate Staphylococcus aureus JH9 obtained from bacteremic patient by Etest; format: functional; outline: as §1
# Staphylococcus aureus [3] = test: Antimicrobial activity against vancomycin-resistant Staphylococcus aureus VRS1 by Etest; format: functional; outline: as §1
# Staphylococcus aureus [4] = test: Antimicrobial activity against oxacillin-resistant Staphylococcus aureus COLVA harboring Tn1546 transposon by Etest; format: functional; outline: as §1
# Staphylococcus aureus [5] = test: Antimicrobial activity against methicillin-resistant Staphylococcus aureus E2125 by Etest; format: functional
# Outline: (§2)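 Etest (manufacturer's method) and population analysis: overnight cultures serially diluted and plated on TSA with increasing oxacillin or BPR, CFU counted after 48 h at 37°C. Colonies from subpopulations growing at high oxacillin or BPR were picked, restreaked on antibiotic-free TSA for three passages, then retested by population analysis.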
# Staphylococcus aureus [6] = test: Antimicrobial activity against methicillin-resistant Staphylococcus aureus HPV107 by Etest; format: functional; outline: as §2
# Staphylococcus aureus [7] = test: Antimicrobial activity against methicillin-resistant Staphylococcus aureus BK2464 by Etest; format: functional; outline: as §2
# Staphylococcus aureus [8] = test: Antimicrobial activity against methicillin-resistant Staphylococcus aureus HDE288 by Etest; format: functional; outline: as §2
# Staphylococcus aureus [9] = test: Antimicrobial activity against methicillin-resistant Staphylococcus aureus BK2529 by Etest; format: functional; outline: as §2
# Staphylococcus aureus [10] = test: Antimicrobial activity against methicillin-resistant Staphylococcus aureus HAR24 by Etest; format: functional; outline: as §2
# Staphylococcus aureus [11] = test: Antimicrobial activity against methicillin-resistant Staphylococcus aureus HAR22 by Etest; format: functional; outline: as §2
# Staphylococcus aureus [12] = test: Antimicrobial activity against methicillin-resistant Staphylococcus aureus USA300 by Etest; format: functional; outline: as §2
# Staphylococcus aureus [13] = test: Antimicrobial activity against methicillin-resistant Staphylococcus aureus COL by Etest; format: functional; outline: as §2
# Staphylococcus aureus [14] = test: Antimicrobial activity against methicillin-resistant Staphylococcus aureus HU25 by Etest; format: functional; outline: as §2
# Staphylococcus aureus [15] = test: Antimicrobial activity against methicillin-resistant Staphylococcus aureus E2125 assessed as concentration required for bacterial subpopulation growth; format: functional; outline: as §2
# Staphylococcus aureus [16] = test: Antimicrobial activity against methicillin-resistant Staphylococcus aureus HPV107 assessed as concentration required for bacterial subpopulation growth; format: functional; outline: as §2
# Staphylococcus aureus [17] = test: Antimicrobial activity against methicillin-resistant Staphylococcus aureus BK2464 assessed as concentration required for bacterial subpopulation growth; format: functional; outline: as §2
# Staphylococcus aureus [18] = test: Antimicrobial activity against methicillin-resistant Staphylococcus aureus HDE288 assessed as concentration required for bacterial subpopulation growth; format: functional; outline: as §2
# Staphylococcus aureus [19] = test: Antimicrobial activity against methicillin-resistant Staphylococcus aureus BK2529 assessed as concentration required for bacterial subpopulation growth; format: functional; outline: as §2
# Staphylococcus aureus [20] = test: Antimicrobial activity against methicillin-resistant Staphylococcus aureus HAR24 assessed as concentration required for bacterial subpopulation growth; format: functional; outline: as §2
# Staphylococcus aureus [21] = test: Antimicrobial activity against methicillin-resistant Staphylococcus aureus HAR22 assessed as concentration required for bacterial subpopulation growth; format: functional; outline: as §2
# Staphylococcus aureus [22] = test: Antimicrobial activity against methicillin-resistant Staphylococcus aureus USA300 assessed as concentration required for bacterial subpopulation growth; format: functional; outline: as §2
# Staphylococcus aureus [23] = test: Antimicrobial activity against methicillin-resistant Staphylococcus aureus HU25 assessed as concentration required for bacterial subpopulation growth; format: functional; outline: as §2
# Staphylococcus aureus [24] = test: Antimicrobial activity against methicillin-resistant Staphylococcus aureus E2125 assessed as concentration required for minimum inhibition of oxacillin-resistant subpopulation growth by Etest; format: functional; outline: as §2
# Staphylococcus aureus [25] = test: Antimicrobial activity against methicillin-resistant Staphylococcus aureus HPV107 assessed as concentration required for minimum inhibition of oxacillin-resistant subpopulation growth by Etest; format: functional; outline: as §2
# Staphylococcus aureus [26] = test: Antimicrobial activity against methicillin-resistant Staphylococcus aureus BK2464 assessed as concentration required for minimum inhibition of oxacillin-resistant subpopulation growth by Etest; format: functional; outline: as §2
# Staphylococcus aureus [27] = test: Antimicrobial activity against methicillin-resistant Staphylococcus aureus HDE288 assessed as concentration required for minimum inhibition of oxacillin-resistant subpopulation growth by Etest; format: functional; outline: as §2
# Staphylococcus aureus [28] = test: Antimicrobial activity against methicillin-resistant Staphylococcus aureus BK2529 assessed as concentration required for minimum inhibition of oxacillin-resistant subpopulation growth by Etest; format: functional; outline: as §2
# Staphylococcus aureus [29] = test: Antimicrobial activity against methicillin-resistant Staphylococcus aureus HAR24 assessed as concentration required for minimum inhibition of oxacillin-resistant subpopulation growth by Etest; format: functional; outline: as §2
# Staphylococcus aureus [30] = test: Antimicrobial activity against methicillin-resistant Staphylococcus aureus HAR22 assessed as concentration required for minimum inhibition of oxacillin-resistant subpopulation growth by Etest; format: functional; outline: as §2
# Staphylococcus aureus [31] = test: Antimicrobial activity against methicillin-resistant Staphylococcus aureus USA300 assessed as concentration required for minimum inhibition of oxacillin-resistant subpopulation growth by Etest; format: functional; outline: as §2
# Staphylococcus aureus [32] = test: Antimicrobial activity against methicillin-resistant Staphylococcus aureus COL assessed as reduction in viable bacterial titer after 24 hrs in presence of 10 times compound MIC; format: functional
# Staphylococcus aureus [33] = test: Bactericidal activity against methicillin-resistant Staphylococcus aureus COL assessed as reduction in viable bacterial titer after 24 hrs at 10 times MIC; format: functional, organism-based
# Outline: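 Time-kill: exponentially growing COL cultures (OD620 0.2, about 10^8 CFU/ml at zero time) given 10× MIC of drug under aerobic conditions. Untreated control. Aliquots taken at intervals, serially diluted, plated on TSA, colonies counted after 48 h at 37°C.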
# MecA = target: T1, MecA (Staphylococcus aureus, UniProt Q7DHH4); test: Inhibition of methicillin-resistant Staphylococcus aureus COL PBP2a by competitive assay; design: species or system Staphylococcus aureus subsp. aureus COL
# T1 sequence (Q7DHH4 whole entry): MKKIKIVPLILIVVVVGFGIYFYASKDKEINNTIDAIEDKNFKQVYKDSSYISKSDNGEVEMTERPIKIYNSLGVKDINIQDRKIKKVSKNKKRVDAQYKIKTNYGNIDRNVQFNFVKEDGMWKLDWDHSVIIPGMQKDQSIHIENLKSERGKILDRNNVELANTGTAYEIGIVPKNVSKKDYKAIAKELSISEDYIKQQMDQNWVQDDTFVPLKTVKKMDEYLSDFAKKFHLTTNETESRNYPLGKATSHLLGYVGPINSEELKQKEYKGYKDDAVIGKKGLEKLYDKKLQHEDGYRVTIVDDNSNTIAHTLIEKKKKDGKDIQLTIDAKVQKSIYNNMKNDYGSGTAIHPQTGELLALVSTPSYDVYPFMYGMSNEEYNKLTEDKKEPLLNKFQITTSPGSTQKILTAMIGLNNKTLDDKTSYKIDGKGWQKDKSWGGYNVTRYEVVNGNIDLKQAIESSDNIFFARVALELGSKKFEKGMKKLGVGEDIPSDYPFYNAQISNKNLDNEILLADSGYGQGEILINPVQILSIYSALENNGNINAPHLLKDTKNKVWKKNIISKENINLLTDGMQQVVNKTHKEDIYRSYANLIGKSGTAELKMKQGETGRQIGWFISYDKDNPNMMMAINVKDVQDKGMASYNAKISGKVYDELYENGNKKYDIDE
# Outline: (§3)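 Purified soluble PBP 2A (mecA expressed in E. coli, 97% pure) at 0.8 µM, preincubated with drug 30 min at 30°C. Then 20 µM Bocillin FL added for 10 min at 37°C, quenched with SDS-PAGE buffer and boiled. Drug range 0.5–20 µM; for IC50, BPR 0.5–200 µM or oxacillin 5–6,000 µM. Curve fitting.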
# [34] = target: T2, MecA (Staphylococcus aureus) (UniProt Q7DHH4); test: Inhibition of methicillin-resistant Staphylococcus aureus 67-O PBP2a by competitive assay
# T2 sequence (whole entry): T1 sequence (Q7DHH4 whole entry)
# [35] = target: T2, MecA (Staphylococcus aureus); test: Inhibition of methicillin-resistant Staphylococcus aureus COL PBP2a at 10 uM by competitive assay; conditions: Staphylococcus aureus subsp. aureus COL; outline: as §3
# [36] = target: T2, MecA (Staphylococcus aureus); test: Displacement of benzyl-[14C]penicillin from Staphylococcus aureus PBP2a RU130 mutant at 2500 ug/ml by in vitro competitive assay; conditions: Staphylococcus aureus subsp. aureus COL
# Outline: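 Membranes from PBP 2 insertional mutant RU130 (Tn551 in transpeptidase domain), late exponential phase, 150 µg protein, preincubated with increasing oxacillin or BPR 10 min at 30°C. Then labelled with 20 µg/ml benzyl[14C]penicillin 10 min at 37°C and stopped with excess unlabelled penicillin in SDS. SDS-PAGE with phosphor screen exposure for 2 weeks.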
smiles,measurement,setting,value
CN[C@H](CC(C)C)C(=O)N[C@H]1C(=O)N[C@@H](CC(N)=O)C(=O)N[C@H]2C(=O)N[C@H]3C(=O)N[C@H](C(=O)N[C@H](C(=O)O)c4cc(O)cc(O)c4-c4cc3ccc4O)[C@H](O)c3ccc(c(Cl)c3)Oc3cc2cc(c3O[C@@H]2O[C@H](CO)[C@@H](O)[C@H](O)[C@H]2O[C@H]2C[C@](C)(N)[C@H](O)[C@H](C)O2)Oc2ccc(cc2Cl)[C@H]1O [VANCOMYCIN],MIC,Staphylococcus aureus [1],6 µg/mL
same,MIC,Staphylococcus aureus [2],6 µg/mL
same,MIC,Staphylococcus aureus [3],> 800 µg/mL
same,MIC,Staphylococcus aureus [4],800 µg/mL
Cc1onc(-c2ccccc2)c1C(=O)N[C@@H]1C(=O)N2[C@@H]1SC(C)(C)[C@@H]2C(=O)O [OXACILLIN],MIC,Staphylococcus aureus [5],6 µg/mL
same,MIC,Staphylococcus aureus [6],0.8 µg/mL
same,MIC,Staphylococcus aureus [7],12.5 µg/mL
same,MIC,Staphylococcus aureus [8],0.8 µg/mL
same,MIC,Staphylococcus aureus [9],1.5 µg/mL
same,MIC,Staphylococcus aureus [10],100 µg/mL
same,MIC,Staphylococcus aureus [11],100 µg/mL
same,MIC,Staphylococcus aureus [12],0.8 µg/mL
same,MIC,Staphylococcus aureus [13],> 800 µg/mL
same,MIC,Staphylococcus aureus [14],400 µg/mL
same,Activity,Staphylococcus aureus [15],400 µg/mL
same,Activity,Staphylococcus aureus [16],400 µg/mL
same,Activity,Staphylococcus aureus [17],400 µg/mL
same,Activity,Staphylococcus aureus [18],400 µg/mL
same,Activity,Staphylococcus aureus [19],400 µg/mL
same,Activity,Staphylococcus aureus [20],800 µg/mL
same,Activity,Staphylococcus aureus [21],400 µg/mL
same,Activity,Staphylococcus aureus [22],800 µg/mL
same,Activity,Staphylococcus aureus [23],800 µg/mL
same,Activity,Staphylococcus aureus [24],400 µg/mL
same,Activity,Staphylococcus aureus [25],100 µg/mL
same,Activity,Staphylococcus aureus [26],200 µg/mL
same,Activity,Staphylococcus aureus [27],200 µg/mL
same,Activity,Staphylococcus aureus [28],200 µg/mL
same,Activity,Staphylococcus aureus [29],800 µg/mL
same,Activity,Staphylococcus aureus [30],800 µg/mL
same,Activity,Staphylococcus aureus [31],400 µg/mL
same,MIC,Staphylococcus aureus [1],> 800 µg/mL
same,MIC,Staphylococcus aureus [2],3 µg/mL
same,MIC,Staphylococcus aureus [3],> 800 µg/mL
same,MIC,Staphylococcus aureus [4],800 µg/mL
same,fold reduction in CFU,Staphylococcus aureus [32],1000 fold
same,Activity,Staphylococcus aureus [33],inactive
same,IC50,MecA,710 µM
same,Activity,[34],300 µg/mL
same,inhibition,[35],5%
same,Activity,[36],Active
